TRPC4 inh: TRPC4 (mouse) channel inhibition; AID 2247; 300,000 tested, 0.39% active; B-score at 10 µM; HEK293 TRPC4beta/mu-opioid, DAMGO-evoked Fluo4 calcium flux; hits give low values; Q9QUQ5;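 active = B-score over 3 SD under the library average, no early fluorescence shift, positive overall ratio signal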
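Assay system: Stable TRPC4beta/mu-opioid receptor HEK293 cells | Reagent: DAMGO in two steps, submaximal then maximal | Compound dosing: Single concentration per test compound | Signal: Fluo4 Ca2+ flux fluorescence | Evaluation: Per-well B score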
TRPC6 activator: activates the mouse TRPC6 cation channel; Q61143; HEK293-TRPC6 membrane potential dye fluorescence; hits give high values; B-score at 10 µM; 310,000 tested, 0.13% active;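 active = B-score of the integrated fluorescence ratio above library mean plus 3 SD, and starting fluorescence ratio within library mean plus 5 SD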;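 note: higher score means more depolarization so channel activation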
TRPC4 agonist: opens the mouse TRPC4 cation channel; Q9QUQ5; HEK293 TRPC4beta/mu-opioid, Fluo4 calcium fluorescence; hits give high values; B-score at 10 µM; 310,000 tested, 0.49% active;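 active = B-score above 5 SD of library B-scores, and initial fluorescence ratio not above library mean plus 5 SD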;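 note: positive B-score marks a calcium rise read as TRPC4 activation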
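Material: TRPC4beta and mu-opioid receptor HEK293 stable cells | Incubation: 45 min room-temperature Fluo4 loading, 110 s read | Detection: Kinetic Fluo4 calcium fluorescence | Measure: Integrated baseline-normalised fluorescence ratio, converted to per-well B score | Benchmarks: Low control buffer alone, high control maximal DAMGO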
Platelet DG rel: platelet dense granule release activity | inhibition, %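 (compounds screened at 7.5 µM in platelet-rich plasma)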 | human platelet-rich plasma, SFLLRN dense granule ATP release, luminescence | 300,000 tested, 0.22% active;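 active = mean replicate score, as percent of positive control, at or above 50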
TRPC6 inhibitor: inhibitors of mouse TRPC6 channel; Q61143; HEK293-TRPC6, membrane potential dye, ACh-evoked depolarization; hits give low values; B-score at 10 µM; 310,000 tested, 1.1% active; AID 2553;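 active = B-score under library mean minus 3 SD, initial fluorescence not abnormally high, positive integrated signal ratio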;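 note: B-score derived from integrated fluorescence ratio over the kinetic read; more negative B-score means stronger inhibition of depolarization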
TRPC4 potent: TRPC4 (mouse) allosteric potentiation; 310,000 tested, 0.42% active; HEK293 TRPC4beta/mu-opioid, DAMGO EC20, Fluo-4 Ca2+ flux; hits give high values; B-score at 10 µM;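 active = B-score of calcium response area above 5 SD of library B-scores, with initial fluorescence ratio within 5 SD of library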
Numbers stand for hits; 0 = inactive. Shown are actives, neighbours in structure and some others; about 2.5% of the full set was active somewhere.

SMILES	TRPC4 inh	TRPC6 activator	TRPC4 agonist	Platelet DG rel	TRPC6 inhibitor	TRPC4 potent
CCN(CC)S(=O)(=O)c1ccc(C)c(NC(=S)NNC(=O)C2CC2)c1	0	0	0	0	0	0
CCOC(=O)C1CCCN(C2CCN(Cc3nc(Cc4ccccc4)no3)CC2)C1 (stereo unspecified)	0	0	0	0	0	11
CCOCCN1CCN(c2c(C)c(C)nc3cc(-c4cc(OC)cc(OC)c4)nn23)CC1	0	0	0	0	0	0
CC(C)(C)NC(=O)Cn1c(Cl)nc2ccccc21	0	0	0	0	0	0
NC(=S)N/N=C/c1ccc(Br)o1	0	0	0	0	0	10
CCN(C(=O)c1cccs1)c1nc(-c2ccc(OC)cc2)cs1	0	0	0	0	0	0
